# Compound activity: PubChem, several laboratories
# ALR inh: inhibitors of human ALR sulfhydryl oxidase, primary screen, biochemical, H2O2 detection, HRP-luminol luminescence, single point. FAD-linked sulfhydryl oxidase ALR (Homo sapiens), P55789. purified ALR, DTT oxidation. inhibition, % (no concentration beside the values). 290,000 tested, 3.8% active. AID 485317, 2010;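 active = mean replicate inhibition above about 79%, with every replicate also reaching it, limit read from the data; inconclusive = only one of the two criteria met; inactive = mean below limit and not every replicate reaching it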
# Target sequence (P55789 whole entry, looked up): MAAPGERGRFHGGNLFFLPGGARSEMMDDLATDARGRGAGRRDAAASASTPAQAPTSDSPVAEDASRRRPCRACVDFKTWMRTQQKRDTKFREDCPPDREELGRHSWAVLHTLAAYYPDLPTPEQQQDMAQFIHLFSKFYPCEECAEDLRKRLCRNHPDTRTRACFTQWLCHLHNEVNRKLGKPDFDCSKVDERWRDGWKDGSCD
# T cell HTS: modulators of CD8 T cell-vesicle binding, primary screen, mouse 2C CD8+ T cells, flow cytometry | 330,000 tested, 0.068% active | AID 2052, 2009 | response (vesicle binding), % at 7 µM | 2C CD8+ T cell-vesicle binding; active compounds read low;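 active = response, share of CD8 T cells binding vesicles, and their 90th percentile fluorescence all below set limits, cut at about 80% in these data, passing the limit was not always enough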;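 also: values below 100% mean blocked vesicle binding to the CD8+ T cells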
#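 incubation = binding step 1.5 h, 37 °C, antibody labelling 20 min, ice | test system = 2C mouse CD8+ T cells | read-out basis = percent CD8+ FL2 mean versus row control | controls = Peptide-free naked vesicles (low) and QL9 vesicles with 0.7% DMSO vehicle (high) | detection = flow cytometry of vesicle-bound cells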
# N-glyco inh: increase of ERlucT glycosylation luciferase signal, primary screen, N-linked glycosylation inhibitor project, D54 ERlucT cells, luminescence, set 2. AID 588692, 2011. D54 ERlucT glycosylation luciferase reporter, 24 h; percent of 100 nM tunicamycin response. reporter increase, % at 12.5 µM. 360,000 tested, 0.23% active;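 active = mean luciferase reporter signal, scaled so untreated is 0 and the glycosylation-blocking control 100, at or above a set limit in every replicate; inconclusive = mean reaches the limit but not every replicate does; inactive = mean below the limit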;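 also: luciferase carries N-glycosylation sites so blocking glycosylation raises the light; 0% = median of neutral control wells and 100% = median of 100 nM tunicamycin wells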
# Starred values were filed as active, the others as inactive; i = inactive; ? = inconclusive; nt = not tested or not shown. The entries come from a sample that favours hits as a whole.
SMILES,ALR inh,T cell HTS,N-glyco inh
CCOC(=O)C(=NC1CCS(=O)(=O)C1)NNc1ccccc1Cl (stereo not given),98.7*,99.8,2.4
O=C1CCCC2=C1C(c1ccc(O)c(O)c1)c1c(ccc3ncccc13)N2 (stereo not given),99.9*,166.3,-1.5
Cc1ccc(NC(=S)NNc2ccc([N+](=O)[O-])cc2S(=O)(=O)Nc2ccccc2C(=O)O)cc1C,nt,432.2,4.3
COCc1cc(=O)[nH]c2c1c(-c1ccccc1)nn2C,-11.5,258.7,1.4
O=C(Nc1ccc2c(c1)CCC2)C1CCCN(c2ncccn2)C1 (stereo not given),1.5,153.1,-1.5
O=C(CN1CCOCC1)N/N=C/c1ccccc1,2.7,211.7,0.6
O=C(O)CCc1nnc(SCC(=O)Nc2cccc(C(F)(F)F)c2)[nH]c1=O,99.1*,328.3,0.5
COc1cc(-c2nc3cnccn3c2Nc2ccccc2)ccc1O,?,464.5,16.4
CC(C)[C@@H](NC(=O)C1CCC(CNC(=O)[C@H](Cc2ccccc2)NC(=O)OC(C)(C)C)CC1)C(=O)O (stereo not given in full),-2.4,253.7,1.7
CC1CCc2sc(-c3n[nH]c(=S)o3)cc2C1 (stereo not given),98.2*,254.5,0.3
O=C(c1ccc([N+](=O)[O-])cc1)N1CCN(c2cccc3[nH]ccc23)CC1,99.2*,184.5,0.5
Cc1ccc(NC(=O)c2cncc(Br)c2)nc1,9.1,261.1,-4.7
Cc1noc(C)c1CSc1nc2ccccc2c(=O)n1-c1ccccc1,1.8,312.6,21.4
O=C(CSc1nnc(CNC(=O)c2ccco2)o1)Nc1ccc(Br)cc1,99.0*,207.4,2.1
CCCCC(=O)Nc1ccccc1C(=O)OCC(=O)c1ccc2c(c1)OCCO2,-2.3,304.6,-2.5
COc1cc(C(=O)N2CCN(c3ccccc3Cl)CC2)ccc1OCC(=O)N1CCOCC1,nt,252.2,1.1
CC(C)(C)c1ccc(Oc2ccc(N)cn2)cc1,98.1*,695.6,-0.7
Cc1cccc(Oc2ccc3c(c2)cc(C(=O)O)n3C)c1,98.0*,308.0,-1.7
Cc1ccc(N/N=C(\C#N)C(=N)N2CCCCCC2)cc1,1.7,497.4,-12.4
COc1ccc(C(O)c2nc(-c3cccc(O)c3)cs2)cc1 (stereo not given),nt,nt,0.6
Cc1occc1C(=O)Nc1ccc2c(c1)CCC2,96.2*,191.6,-3.1
Nn1c(SCC(=O)Nc2ccc(OC(F)F)cc2)nnc(Cc2ccccc2)c1=O,97.9*,508.4,1.1
CCOC(=O)N1CCN(C(=O)CS(=O)(=O)Cc2nc(-c3ccccc3C)oc2C)CC1,-4.9,386.6,-1.3
CCOc1ccc(C2C3=C(CCCC3=O)Nc3ccc4ncccc4c32)cc1 (stereo not given),-22.2,353.5,1.7
CCN(CC)c1ccc(/C=N/NC(=O)CC(C)C)cc1,98.9*,154.5,0.3
SMILES,ALR inh,T cell HTS,N-glyco inh
COc1ccc(OC)c(N=c2oc3c(OC)cccc3cc2C(=O)NCc2ccco2)c1,21.7,500.1,0.0
COc1ccccc1C(=O)N1c2ccccc2Sc2ccccc21,-9.7,128.1,0.7
Nc1cc(-c2ccccc2)nn1S(=O)(=O)c1ccc(Br)cc1,98.7*,0.0,-2.2
CCn1c(-c2ccc([N+](=O)[O-])cc2)n[nH]c1=S,-9.1,465.3,-2.0
C=CCOC(=O)Nc1ccc(Cl)cc1NC(=O)OCC=C,-10.2,525.9,-1.3
CCOC(=O)c1ccc(NC(=O)NCc2c(C)nn(CC)c2C)cc1,1.8,117.5,-0.3
COc1ccc(NC(=O)NC(C)(C(F)(F)F)C(F)(F)F)cc1,nt,251.1,1.1
O=C1c2c(O)cc(O)cc2O[C@H](c2ccc(O)c(O)c2)[C@@H]1O,98.7*,619.2,nt
CCC(c1nnnn1CCOC)N(Cc1ccc(C)cc1)Cc1cc2cc(OC)ccc2[nH]c1=O (stereo not given),-33.0,334.9,1.2
Cc1c(NC(=O)Nc2ccc3c(c2)OCO3)cccc1[N+](=O)[O-],-7.1,214.4,-3.3
CC(C)(C)c1nnc2sc(SCC(=O)N3CCc4ccccc43)nn2c1=O,i,374.6,7.8
O=CNc1ccc2c(c1)Cc1cccc(NC=O)c1-2,nt,nt,2.0
COC(=O)/C(=N\Nc1ccc(Cl)cc1)Sc1nnc(-c2ccc(OC)cc2)n1C,94.6*,200.0,5.5
CC1ON=C(c2ccccn2)N(Cc2ccc3c(c2)OCO3)C1=O (stereo not given),nt,nt,2.1
CCOc1ccc(S(=O)(=O)Nc2cccc(C(=O)NCC3CCCO3)c2)cc1 (stereo not given),1.1,167.1,-0.3
O=C(CSc1nnc(Cn2cnc3ccccc32)o1)Nc1cccc2ccccc12,99.3*,486.0,0.8
CC(C)Cc1ccc(-c2cc3nc(NCCc4ccc(S(N)(=O)=O)cc4)ccn3n2)cc1,nt,nt,-1.1
COc1cc2nc(NC(=O)c3ccccc3)sc(=O)c2cc1OC,nt,nt,41.4*
COc1ccc(Br)cc1CNC(=O)c1ccc2c(c1)N(C)CCS2,4.3,470.5,-0.8
COc1ccc(Cc2nc3ccc(C(=O)NCC4COCCO4)cc3o2)cc1 (stereo not given),0.2,210.1,0.4
CCC1CN(C(=O)N2CCC(C(=O)NCCc3ccccc3OC)CC2)c2ccccc2O1 (stereo not given),0.1,251.5,-4.8
Cc1ccc(/C=N/n2c(-c3ccco3)n[nH]c2=S)cc1,63.0,i,1.1
CC(=O)c1c(C)[nH]c(C(=O)NCCc2ccccc2)c1C,99.9*,535.4,-5.4
COc1ccc(C)cc1NC(=O)CSc1nnc(-c2ccccn2)n1Cc1ccco1,0.5,450.1,-3.0
COc1ccc([C@H]2[C@H](C(=O)C(C)(C)C)N3N=Cc4ccccc4C3C23C(=O)OC(C)(C)OC3=O)cc1 (stereo not given in full),95.1*,452.2,-1.3
SMILES,ALR inh,T cell HTS,N-glyco inh
O=C(Nc1ccc(F)cc1F)C1CCCN1S(=O)(=O)c1ccc(-c2ccc(=O)[nH]n2)s1 (stereo not given),-0.7,321.3,-0.4
COc1cccc(-n2sc3c(c2=S)-c2cc(OC)ccc2NC3(C)C)c1,1.0,243.4,2.5
O=C1c2ccccc2C(=O)N1Cc1ccc2c(c1)OCO2,nt,333.6,-0.7
COC(=O)COc1ccsc1C(=O)OC,-9.0,440.7,0.6
CCc1nc2ccc(C(=O)N3CCN(C(C)=O)CC3)cn2c1N(CC)C(C)=O,nt,nt,2.5
CCCCOP(=O)(OCCCC)C1(C)CC(=O)CC(C)(C)C1 (stereo not given),nt,nt,0.0
Cc1nnc(SCC(=O)Nc2ccc3c(c2)OCO3)[nH]c1=O,36.2,501.6,1.7
Cn1c(C(=O)OC(C(=O)NCC2CCCO2)c2cccnc2)cc2sccc21 (stereo not given),-2.5,368.0,-0.3
C[C@H](CO)N1C[C@H](C)[C@@H](CN(C)S(C)(=O)=O)Oc2c(NC(=O)C3CC3)cccc2C1=O,0.4,349.2,3.0
Cn1c(=O)c(=O)n(C)c2cc(S(=O)(=O)N3CCOc4ccccc43)ccc21,nt,249.4,-1.2
COc1cccc(/C=C2\Oc3cc(OCC(=O)N4Cc5ccccc5C[C@H]4C(=O)O)ccc3C2=O)c1,98.5*,208.1,-0.4
COc1ccc(-c2csc(NC(=O)CCNC(=O)c3ccco3)n2)cc1,nt,nt,-0.5
Nc1nc(O)c(N=Nc2ccc(S(N)(=O)=O)cc2)c(=O)[nH]1,-6.5,218.2,nt
CC1CCN(S(=O)(=O)c2cccc(-c3csc(-c4cccnc4)n3)c2)CC1,-23.7,190.7,-2.9
